Compounds with a hit are over-represented: about 4.3% of the library has one in this group of screens.
Rtt109 Vps75: C. albicans Rtt109 histone acetyltransferase inhibition | inhibition, % at 34.9 µM | purified Rtt109/Vps75, ThioGlo CoA-SH fluorescence, 4 h | Q5AAJ8 | hit rate 0.16% among 330,000 | AID 540336;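 active = inhibition of at least 50% in every replicate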
Target sequence (Q5AAJ8 whole entry, looked up): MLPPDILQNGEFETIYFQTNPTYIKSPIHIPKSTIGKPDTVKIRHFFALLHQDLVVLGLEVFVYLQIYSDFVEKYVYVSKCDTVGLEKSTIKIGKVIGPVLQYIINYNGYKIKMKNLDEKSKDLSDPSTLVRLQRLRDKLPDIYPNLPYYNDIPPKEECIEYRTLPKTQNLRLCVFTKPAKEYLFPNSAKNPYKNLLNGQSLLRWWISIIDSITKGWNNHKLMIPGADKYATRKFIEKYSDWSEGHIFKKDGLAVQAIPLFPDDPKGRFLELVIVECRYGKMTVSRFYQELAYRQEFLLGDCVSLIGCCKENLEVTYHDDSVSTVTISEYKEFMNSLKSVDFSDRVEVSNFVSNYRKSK
CAL PDZ FP-1: CAL PDZ (human) peptide binding inhibition; purified CAL PDZ, TMR-peptide fluorescence polarization, 1 h; hit rate 0.92% among 300,000; inhibition, % at 24.9 µM;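 active = mean inhibition of at least 30% with at least half of replicates also reaching 30%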;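 note: 0% = DMSO neutral control and 100% = excess unlabeled competitor peptide PRC23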
DYRK1A inh: blocks rat Dyrk1A kinase activity; Q63470; ADP-Glo luminescence, NFATc1 peptide; AID 504441; hit rate 0.43% among 310,000; inhibition, % at 12.5 µM; in the data active = inhibition above about 50%;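 note: plate controls were vehicle with enzyme for no effect and no enzyme for full effect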
CAL PDZ FP-2: inhibitors of human CAL PDZ peptide binding; Q9HD26; purified CAL PDZ, TMR-peptide fluorescence polarization, 1 h; inhibition, % at 20 µM; hit rate 0.02% among 330,000;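 active = highest replicate inhibition of at least 40%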;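 note: plate controls were DMSO neutral control wells for no effect and unlabeled competitor peptide control wells for full effect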
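System: purified tagged CAL PDZ domain construct (CerCALP). Schedule: 1 h incubation at room temperature before polarization reading. Medium: 25 mM sodium phosphate pH 7.4, 150 mM NaCl, TCEP, IgG, Thesit. Read-out: percent inhibition from loss of millipolarization. Measured by: FP readout, S and P plane fluorescence. Probe or stimulus: fluorescent TMR peptide probe.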
ALR H2O2 inh: blocks human ALR sulfhydryl oxidase activity | P55789 | purified ALR, DTT oxidation, H2O2 HRP-luminol luminescence | inhibition, % (test concentration not listed) | hit rate 3.8% among 290,000 | AID 485317;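 active = mean replicate inhibition above about 79%, with every replicate also reaching it, limit read from the data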
Target sequence (P55789 whole entry, looked up): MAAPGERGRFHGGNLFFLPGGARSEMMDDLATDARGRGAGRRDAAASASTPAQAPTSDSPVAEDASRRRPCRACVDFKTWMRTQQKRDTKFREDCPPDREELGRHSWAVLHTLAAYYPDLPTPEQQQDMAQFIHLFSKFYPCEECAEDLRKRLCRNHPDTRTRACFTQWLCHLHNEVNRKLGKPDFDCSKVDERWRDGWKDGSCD
* = called active by the depositor; nt = no result shown.

SMILES	Rtt109 Vps75	CAL PDZ FP-1	DYRK1A inh	CAL PDZ FP-2	ALR H2O2 inh
Cc1c(NC(=O)CN2C(=O)c3ccccc3C2=O)c(=O)n(-c2ccccc2)n1C	-4.7	-3.4	-7.9	-0.4	-1.2
O=C(COC(=O)COc1ccc(Br)cc1)NCC1CCCO1 (stereo not drawn)	-9.9	90.7*	3.2	0.0	nt
Nc1nc2ccc(-c3nc4ccccc4o3)cc2s1	13.8	-9.6	2.0	-3.6	96.9*
CC(=O)Nc1ccc(OCC(O)Cn2nc(C)c(Br)c2C)cc1 (stereo not drawn)	-5.6	-0.3	-9.1	nt	-6.8
O=c1[nH]c2ccc(NC(=S)Nc3ccc(F)cc3)cc2[nH]1	6.3	-6.1	-0.8	-0.2	89.9*
CCOC(=O)C(NC(=O)N(C)C)(Nc1sc(C)c(CC)c1C#N)C(F)(F)F (stereo not drawn)	-2.9	-2.7	-2.3	-0.4	28.4
Cc1ccc(C(=O)Nc2ccccc2N2CCCC2)cc1S(=O)(=O)N1CCOCC1	3.9	-2.2	nt	-1.9	98.3*
COc1ccc(NC(=O)CSc2nc3[nH]ncc3c(=O)[nH]2)c(OC)c1	-9.4	-0.6	-0.6	-3.0	-2.7
CCN(CC)S(=O)(=O)c1ccc(O)c(NC(=O)CN2CCc3ccccc3C2)c1	2.3	45.3*	3.0	-1.7	1.4
O=S(=O)(NCc1cc(-c2ccc(Cl)cc2)no1)c1ccccc1	-2.8	-2.0	-2.0	-1.7	-6.8
COc1cc(/C=N/NC(=O)C(=O)NCC2CCCO2)ccc1O (stereo not drawn)	1.6	nt	25.9	-0.3	98.9*
CCCc1cc(=O)oc2cc(OCC(=O)NCCCN3CCCC3=O)ccc12	2.3	nt	3.1	0.6	-2.4
OC(CN1CCCCC1)CN(c1ccccc1)c1ccccc1 (stereo not drawn)	32.5	1.7	-2.2	-1.5	98.3*
CCOC(=O)C1CCCN(C2=NC(=O)/C(=C/c3ccc(O)c(OCC)c3)S2)C1 (stereo not drawn)	2.1	-5.7	-0.5	0.3	95.9*
O=C(c1ccc(CS(=O)Cc2ccc(Cl)cc2)o1)N1CCN(c2cccc(Cl)c2)CC1 (stereo not drawn)	11.0	5.1	7.0	-1.6	-6.1
O=C(NC1CCCC1)C(=O)N(c1ccccc1F)C(C(=O)NCC1CCCO1)c1cccs1 (stereo not drawn)	1.0	-4.5	-1.0	-1.7	-0.7
Cc1cc(C)cc(NC(=S)N2CCC(NC(=O)C3CC3)CC2)c1	18.8	-5.0	-0.6	-1.8	-8.2
Cc1ccc2nc(NC(=O)CSc3nc(=O)n(CCN(C)C)c4c3CCCC4)sc2c1	-5.2	nt	nt	-1.6	98.0*
OC(CCc1cccc(Cl)c1)c1cccs1 (stereo not drawn)	0.5	-3.0	-2.2	0.8	nt
Cc1nnc(SCc2cccc([N+](=O)[O-])c2)[nH]c1=O	7.9	1.6	-4.7	-2.7	99.0*
COc1cc(C(C2C(=O)CC(C)(C)CC2=O)C2C(=O)CC(C)(C)CC2=O)ccc1O	1.7	-1.4	-2.6	0.2	29.4
Cc1ccc(Cn2nc(C)c(C(=O)NCC(c3cccs3)N3CCOCC3)c2Cl)cc1 (stereo not drawn)	-7.3	-4.8	1.5	0.2	-6.4
O=C(Nc1ccccc1)c1nnn(Cc2ccccc2)c1NC(=O)C(F)(F)F	10.0	-1.8	0.8	-2.6	nt
NC(=O)C1CCN(C(=O)C2CC(=O)N(c3ccc4c(c3)OCCO4)C2)CC1 (stereo not drawn)	-1.0	-5.5	-4.8	-1.9	2.2
CCc1cccc(NC(=O)CS(=O)Cc2nc(-c3ccc(C)cc3)oc2C)c1 (stereo not drawn)	-10.0	-1.3	-5.7	-0.8	98.7*
SMILES	Rtt109 Vps75	CAL PDZ FP-1	DYRK1A inh	CAL PDZ FP-2	ALR H2O2 inh
O=C(CCN1C(=O)/C(=C/c2ccc(F)cc2)SC1=S)NCCc1cnc[nH]1	-0.2	-10.2	0.3	-1.8	98.0*
CC(C(=O)O)N1C(=O)/C(=C/C=C/c2ccco2)SC1=S (stereo not drawn)	28.0	26.7	-4.7	0.1	97.3*
O=C(CN1CCCc2ccccc21)NCCc1ccc(F)cc1	-0.3	-4.1	nt	-0.6	108.4*
CCN(c1ccc(C)cc1C)S(=O)(=O)c1nnc(NC(=O)C(C)(C)C)s1	9.7	-0.6	-4.7	0.7	0.2
Cc1cccc(C(=O)Nc2scc(CC(C)C)c2C(=O)O)c1	-6.3	nt	-3.4	0.2	96.4*
Cc1csc(SCC(=O)Nc2ccc(Cl)cn2)n1	8.4	1.7	17.4	-1.1	92.0*
O=C(NCc1cccc2ccsc12)c1cccs1	-1.5	-2.0	7.0	-0.1	3.3
Cc1nc(N[C@@H](Cc2c[nH]c3ccccc23)C(=O)O)c2oc3ccccc3c2n1	-1.4	nt	nt	nt	-18.1
CC(=O)N1CCC2(CC1)NC(=O)N(c1ccccc1)N2	-1.2	-2.7	-0.2	-1.9	98.2*
Cc1cccc(N2CCN(c3ccc(NC(=O)/C=C(/C(=O)O)c4ccccc4)cc3)CC2)c1	-1.5	2.0	2.8	nt	95.8*
CC(C(=O)Nc1nc(-c2ccc(F)c(F)c2)cs1)N1C(=O)C2CC=CCC2C1=O (stereo not drawn)	12.9	nt	3.6	-3.9	-0.1
COc1cc(/C=N/NC(=O)c2nc3ccccn3c2C)cc(OC)c1O	-0.8	-2.4	nt	-1.6	99.1*
COc1ccc2nc(NCc3ccccc3)[nH]c2c1	0.9	1.0	-5.0	-0.2	94.8*
CCOc1ccc(NS(=O)(=O)c2csc(C(N)=O)c2)cc1	-5.7	-4.0	0.6	-1.7	-0.3
Cc1ccc(S(=O)(=O)N2CCCCC2)cc1NC(=O)COC(=O)C1(C)CC1(Cl)Cl (stereo not drawn)	3.1	66.8*	nt	-0.1	nt
CCOC(=O)C(=CNc1cc(OC)ccc1-n1cccc1)C(=O)OCC	-1.3	-2.4	9.5	-5.1	0.0
O=C(CCNS(=O)(=O)c1ccccc1)N1CCN(c2ccccc2F)CC1	-8.7	-2.0	-1.7	-2.0	0.6
CCn1c(-c2cc(-c3ccc(C)c(C)c3)nc3ccccc23)n[nH]c1=S	nt	nt	nt	nt	40.1
C#CCn1c(=NC(=O)CSC(C)=O)sc2cc(F)ccc21	0.8	-5.4	1.3	0.3	97.4*
O=C(O)C1Sc2[nH]c(=O)sc2C2c3cc(Cl)ccc3OC(=O)C12 (stereo not drawn)	7.0	nt	31.5	-0.3	94.0*
O=C(O)C(Cc1ccccc1)N1C(=O)/C(=C/c2ccccc2)SC1=S (stereo not drawn)	52.6*	-0.9	-5.9	-2.2	5.0
CCC(Sc1nc(N)c(NC(=O)c2ccc(OC)cc2)c(=O)[nH]1)C(=O)O (stereo not drawn)	-11.6	-2.0	3.5	-2.2	-0.5
COC(=O)c1ccc(COC(=O)C(CCSC)NC(=O)COc2ccccc2)cc1 (stereo not drawn)	-9.8	3.5	5.7	-1.3	-1.4
CC(=O)Nc1ccc(S(=O)(=O)N2CCN=C2SCc2ccc([N+](=O)[O-])cc2)cc1	1.5	-2.8	1.5	-1.5	98.9*
O=C(NCc1ccc2c(c1)OCO2)c1ccc(CS(=O)Cc2ccc(Cl)cc2)o1 (stereo not drawn)	-5.0	-7.1	6.1	-1.5	-3.1
O=C(COc1ccc(Br)cc1)NCCCN1CCCC1=O	0.3	-2.1	2.3	-1.3	nt
C=CCNc1nc2c(c(=O)n(C)c(=O)n2C)n1Cc1ccc(F)cc1	-4.0	nt	11.3	0.6	-1.1

Bioassay records (PubChem BioAssay)
